Data set [1] concerns the target Cathepsin B (Homo sapiens) (UniProt P07858). Kind of data set: Inhibition of human cathepsin B using Z-RR-AMC as substrate by fluorescence assay. The procedure, abridged: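 Human cathepsin B fraction, Z-RR-AMC substrate, at 37 °C in 352 mM KH2PO4, 48 mM Na2HPO4, 1 mM EDTA, 1 mM DTT, pH 6. Fluorescence read-out. IC50 is from percent inhibition versus inhibitor concentration.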

The nature of data set [2]: Inhibition of 20s constitutive proteasome beta 2 subunit trypsin-like activity in rabbit erythrocytes using Boc-LRR-AMC as substrate incubated for 15 mins prior to substrate addition measured after 45 mins by fluorescence assay. The data set is classed as cell-based, Oryctolagus cuniculus. The procedure, abridged: (§1)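 Purified rabbit erythrocyte constitutive 20S fraction, 0.27 nM enzyme, pre-incubated 15 min with or without inhibitor, then Boc-LRR-AMC added. Buffer at pH 7.5. Fluorescence read-out. IC50 is from a plot of percent inhibition against inhibitor concentration, Hill-equation fit.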

Data set [3] deals with T1, Calpain-1 catalytic subunit (Homo sapiens) (UniProt P07384).
T1 sequence (whole entry): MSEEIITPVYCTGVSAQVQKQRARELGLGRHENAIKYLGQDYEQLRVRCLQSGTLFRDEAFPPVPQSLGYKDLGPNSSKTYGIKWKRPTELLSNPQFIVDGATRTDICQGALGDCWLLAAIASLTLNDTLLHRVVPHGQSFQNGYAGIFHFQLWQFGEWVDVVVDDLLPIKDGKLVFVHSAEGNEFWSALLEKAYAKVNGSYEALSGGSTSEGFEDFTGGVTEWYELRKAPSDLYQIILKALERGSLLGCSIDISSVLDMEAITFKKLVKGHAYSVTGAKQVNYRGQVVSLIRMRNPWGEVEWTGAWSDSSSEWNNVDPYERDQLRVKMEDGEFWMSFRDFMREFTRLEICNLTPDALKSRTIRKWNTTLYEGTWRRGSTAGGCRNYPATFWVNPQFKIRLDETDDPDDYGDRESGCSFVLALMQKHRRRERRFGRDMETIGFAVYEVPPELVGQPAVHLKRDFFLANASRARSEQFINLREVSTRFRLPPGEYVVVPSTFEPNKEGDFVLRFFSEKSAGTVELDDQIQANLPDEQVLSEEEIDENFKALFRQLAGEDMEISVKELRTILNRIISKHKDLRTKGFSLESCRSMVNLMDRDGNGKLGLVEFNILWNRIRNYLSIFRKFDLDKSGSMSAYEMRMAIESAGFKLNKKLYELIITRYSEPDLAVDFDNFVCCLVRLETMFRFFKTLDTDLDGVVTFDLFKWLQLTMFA
Nature of the data set: Inhibition of human calpain-1 using Suc-LLVY-AMC as substrate by fluorescence assay. The procedure, abridged: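 Human calpain I fraction, Suc-LLVY-AMC substrate, at 25 °C in 50 mM Tris, 10 mM DTT with CaCl2, pH 7.2. Fluorescence read-out. IC50 is from percent inhibition versus inhibitor concentration.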

The species entered for data set [4] is Oryctolagus cuniculus. Nature of the data set: Inhibition of 20s constitutive proteasome beta 1 subunit caspase-like activity in rabbit erythrocytes using Z-LLE-betaNA as substrate at 100 uM incubated for 15 mins prior to substrate addition measured after 45 mins by fluorescence assay relative to control. The data set is classed as cell-based. The essentials: (§2)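 Purified rabbit erythrocyte constitutive 20S fraction, 0.27 nM enzyme, pre-incubated 15 min with or without inhibitor before substrate addition. Buffer pH 7.5: 20 mM Tris, 1 mM DTT, 10% glycerol, 0.02% (w/v) SDS. Fluorescence read-out. IC50 is from a percent inhibition versus concentration plot, fitted with a Hill-type equation.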

Data set [5] in a line: Inhibition of 20s constitutive proteasome beta 5 subunit chymotrypsin-like activity in rabbit erythrocytes using Suc-LLVY-AMC as substrate incubated for 15 mins prior to substrate addition measured after 45 mins by fluorescence assay. The data set is classed as cell-based, Oryctolagus cuniculus. The essentials:
as §2

Data set [6] is filed under the species Oryctolagus cuniculus. Nature of the data set: Inhibition of 20s constitutive proteasome beta 5 subunit chymotrypsin-like activity in rabbit erythrocytes using Suc-LLVY-AMC as substrate at 100 uM incubated for 15 mins prior to substrate addition measured after 45 mins by fluorescence assay relative to control. The data set is classed as cell-based. The procedure, abridged: as §2

For data set [7], the species on record is Oryctolagus cuniculus. Kind of data set: Inhibition of 20s constitutive proteasome beta 2 subunit trypsin-like activity in rabbit erythrocytes using Boc-LRR-AMC as substrate at 100 uM incubated for 15 mins prior to substrate addition measured after 45 mins by fluorescence assay relative to control. The data set is classed as cell-based. The essentials: as §1

The species named for data set [8] is Oryctolagus cuniculus. Kind of data set: Inhibition of 20s constitutive proteasome beta 1 subunit caspase-like activity in rabbit erythrocytes using Z-LLE-betaNA as substrate at 25 uM incubated for 15 mins prior to substrate addition measured after 45 mins by fluorescence assay relative to control. It counts as cell-based. The procedure, abridged:
as §2

The species named for data set [9] is Oryctolagus cuniculus. Kind of data set: Inhibition of 20s constitutive proteasome beta 2 subunit trypsin-like activity in rabbit erythrocytes using Boc-LRR-AMC as substrate at 50 uM incubated for 15 mins prior to substrate addition measured after 45 mins by fluorescence assay relative to control. The data set is classed as cell-based. The essentials: as §1

Data set [10] can be described thus: Inhibition of 20s constitutive proteasome beta 1 subunit caspase-like activity in rabbit erythrocytes using Z-LLE-betaNA as substrate incubated for 15 mins prior to substrate addition measured after 45 mins by fluorescence assay. It counts as cell-based, Oryctolagus cuniculus. The essentials:
as §2

In another data set the test system is HeLa. Kind of data set: Cytotoxicity against human HeLa cells assessed as decrease cell attachment after 18 to 72 hrs by XTT assay. The data set is classed as cell-based. The essentials: (§3)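 HeLa cells seeded and handled as for the in-cell proteasome assay, then exposed to inhibitor for 18 or 72 h. Viability read as XTT reduction to formazan by mitochondrial dehydrogenases: 3 h with 1 mg/mL XTT, absorbance at 485 nm.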
(In general: Tetrazolium dyes change colour on reduction, which living cells bring about.)

In data set [11] the target is T2, Proteasome Macropain subunit MB1 (Homo sapiens) (UniProt P28074).
T2 sequence (whole entry): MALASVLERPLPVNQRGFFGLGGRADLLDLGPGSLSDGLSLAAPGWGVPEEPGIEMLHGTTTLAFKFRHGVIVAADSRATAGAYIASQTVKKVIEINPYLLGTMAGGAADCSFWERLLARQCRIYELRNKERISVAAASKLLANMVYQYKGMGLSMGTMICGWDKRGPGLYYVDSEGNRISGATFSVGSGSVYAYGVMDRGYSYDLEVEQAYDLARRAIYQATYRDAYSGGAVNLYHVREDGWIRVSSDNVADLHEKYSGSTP
Nature of the data set: Inhibition of 20s immunoproteasome beta 5 subunit chymotrypsin-like activity in human blood monocytes using Suc-LLVY-AMC as substrate at 100 to 2000 nM preincubated for 2 mins followed by substrate addition by fluorescence assay. It counts as cell-based. The procedure, abridged:
(§4)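 Purified immunoproteasome 20S fraction, run like the constitutive assay but with a 2-min pre-incubation with inhibitor before adding the respective substrate. Fluorescence read-out. IC50 is from percent inhibition versus concentration, fitted with a Hill-number equation.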

In data set [12] the test system is mitochondrial dehydrogenase activity (cytotoxicity readout). Nature of the data set: Cytotoxicity against human HeLa cells assessed as inhibition of mitochondrial dehydrogenase activity at 50 uM after 18 to 72 hrs by XTT assay relative to control. It counts as cell-based. To be noted: read-out: INH. The essentials: as §3
Data set [13] has as its target Proteasome Macropain subunit (Homo sapiens) (UniProt P49721). Kind of data set: Inhibition of 20s immunoproteasome beta 2 subunit trypsin-like activity in human blood monocytes using Boc-LRR-AMC as substrate at 100 to 2000 nM preincubated for 2 mins followed by substrate addition by fluorescence assay. It counts as cell-based. The procedure, abridged:
as §4

The species named for data set [14] is Oryctolagus cuniculus. Nature of the data set: Inhibition of 20s constitutive proteasome beta 1 subunit caspase-like activity in rabbit erythrocytes using Z-LLE-betaNA as substrate at 50 uM incubated for 15 mins prior to substrate addition measured after 45 mins by fluorescence assay relative to control. The data set is classed as cell-based. The procedure, abridged: as §2

The species entered for data set [15] is Oryctolagus cuniculus. Kind of data set: Inhibition of 20s constitutive proteasome beta 5 subunit chymotrypsin-like activity in rabbit erythrocytes using Suc-LLVY-AMC as substrate at 50 uM incubated for 15 mins prior to substrate addition measured after 45 mins by fluorescence assay relative to control. It counts as cell-based. The procedure, abridged:
as §2

The target of data set [16] is T2, Proteasome Macropain subunit MB1 (Homo sapiens). Kind of data set: Inhibition of 20s immunoproteasome beta 5 subunit chymotrypsin-like activity in human blood monocytes using Suc-LLVY-AMC as substrate at 100 uM preincubated for 2 mins followed by substrate addition by fluorescence assay. The data set is classed as cell-based. The essentials: as §4
Data set [17] addresses T3, Proteasome component C5 (Homo sapiens) (UniProt P20618).
T3 sequence (whole entry): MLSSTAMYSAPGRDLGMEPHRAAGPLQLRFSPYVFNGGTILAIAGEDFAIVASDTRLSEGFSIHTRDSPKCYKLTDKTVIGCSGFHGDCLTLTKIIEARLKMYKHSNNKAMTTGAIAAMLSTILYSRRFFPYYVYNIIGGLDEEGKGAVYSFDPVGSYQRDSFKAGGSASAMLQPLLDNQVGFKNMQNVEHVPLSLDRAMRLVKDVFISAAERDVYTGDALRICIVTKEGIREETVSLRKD
Nature of the data set: Inhibition of 20s immunoproteasome beta 1 subunit caspase-like activity in human blood monocytes using Z-LLE-betaNA as substrate at 100 uM preincubated for 2 mins followed by substrate addition by fluorescence assay. It counts as cell-based. The essentials:
as §4

From ChEMBL document CHEMBL3124927, “New C(4)- and C(1)-derivatives of furo[3,4-c]pyridine-3-ones and related compounds: evidence for site-specific inhibition of the constitutive proteasome and its immunoisoform” (Bioorg Med Chem Lett, 2014) come the findings set out here.

Activity calls are given as the source filed them. The calls are words filed in the database; no cut-off is given here.

Sequence of Proteasome Macropain subunit (Homo sapiens) (P49721 whole entry): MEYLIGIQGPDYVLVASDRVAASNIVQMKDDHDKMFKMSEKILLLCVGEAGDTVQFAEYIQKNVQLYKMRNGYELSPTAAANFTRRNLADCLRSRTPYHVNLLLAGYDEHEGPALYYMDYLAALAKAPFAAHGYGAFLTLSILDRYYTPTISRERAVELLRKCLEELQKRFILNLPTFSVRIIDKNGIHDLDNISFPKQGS

For the compound `CC1(C)OC(=O)c2c1ccnc2S`, the inhibition result in [1] and in data set [3] was “inactive” in each case. For the same compound, the IC50 (usually the concentration that gives 50% inhibition) in data set [2] was “Not Active”; in [5] (read-out: IC50) it was 79 µM. The inhibition (commonly how much of the control response was suppressed) in the data set listed under Oryctolagus cuniculus [4] is 48%.
Consider `CC1(C)OC(=O)c2c1ccnc2NNC(N)=S`, for which the inhibition result in data set [1] and in data set [3] was “inactive” each time. In addition, the values for the inhibition in the data set filed under Oryctolagus cuniculus [4], in the data set listed under Oryctolagus cuniculus [6] and in the data set filed under Oryctolagus cuniculus [7] were 41%, 26% and 29%, respectively.
Consider `CC1(C)OC(=O)c2c1ccnc2Nc1ccc(S(N)(=O)=O)cc1`, for which the inhibition result (in [1]; in the data set listed under Oryctolagus cuniculus [8]; in data set [3]) was “inactive” in each case. The IC50 entry in [2] and in data set [5] was “Not Active” throughout.
In turn, `O=c1c2c(-c3ccc(Cl)cc3)csc2ncn1CCc1ccc(F)cc1` returned an inhibition in the data set listed under Oryctolagus cuniculus [9] of 56%. Also, the IC50 result in [10] and in data set [5] was “Not Active” in each case.
For the compound `CC1(C)OC(=O)c2c1ccnc2NCC(O)COc1ccc(Cl)cc1` (stereo not drawn), the inhibition entry in data set [1] and in [3] was “inactive” each time. The IC50 is 48.1 µM in [2] (read-out: IC50) and “Not Active” in data set [10]. Besides, in the data set listed under Oryctolagus cuniculus [6], the inhibition was found to be 63%.
As for `CC1(C)OC(=O)c2c1ccnc2NCc1ccccc1`, the inhibition result in [1], in data set [11], in [3] and in data set [13] was “inactive” throughout. Moreover, the Activity result in the data set on HeLa is recorded as “Toxic”. In addition, the cytotoxicity at 50 µM in data set [12] was 35%.
Turning to `CC1(C)OC(=O)c2c1ccnc2Nc1ccc(Cl)cc1`, the inhibition result in data set [1] and in data set [3] was “inactive” in each case. Also, the IC50 result in [2] was “Not Active”. Also, the results for the inhibition in the data set listed under Oryctolagus cuniculus [4] and in the data set listed under Oryctolagus cuniculus [6] were 41.5% and 24.5%, respectively.
Regarding `CC1(C)OC(=O)c2c1ccnc2N1CCCCC1`, the inhibition entry in data set [1] and in data set [3] was “inactive” throughout. Further, the IC50 entry in [2] and in data set [5] was “Not Active” throughout. The compound further had an inhibition in the data set filed under Oryctolagus cuniculus [4] of 41.6%.
As to `CCN(CC)CC(O)Cn1cnc2sc(-c3ccccc3)cc2c1=O` (stereo not drawn), the inhibition in the data set filed under Oryctolagus cuniculus [14] came out at 25%; in the data set filed under Oryctolagus cuniculus [15] it was 36%. Moreover, the IC50 in data set [2] (read-out: IC50) was determined as 19.4 µM.
Turning to `O=c1c2cc(-c3ccccc3)sc2ncn1CCc1ccc(Cl)cc1`, the IC50 in [2] (read-out: IC50) amounted to 9.9 µM. Further, the inhibition result in data set [16] and in data set [17] was “inactive” each time.
As for `Cc1sc2ncn(CCCn3ccnc3)c(=O)c2c1C`, in the data set filed under Oryctolagus cuniculus [9], the inhibition came out at 42%. The IC50 result in data set [10] and in [5] was “Not Active” in each case.
Turning to `O=C1OC2(CCCCC2)c2ccnc(S)c21`, the inhibition result in data set [1] and in [3] was “inactive” in each case. The concentration for half-maximal inhibition (IC50) result in data set [2] is on record as “Not Active”. In addition, the inhibition was determined as 20% in the data set filed under Oryctolagus cuniculus [4] and 52% in the data set listed under Oryctolagus cuniculus [6].
